Test results: ChEMBL document CHEMBL3813625, “Discovery of a Novel, Orally Efficacious Liver X Receptor (LXR) β Agonist” (J Med Chem, 2016)
pEC50, pIC50: −log10 of the molar value.

Legend:
[1] = Half life in mouse liver microsomes; type: ADME
[2] = Half life in rat liver microsomes; type: ADME
[3] = Half life in human liver microsomes; type: ADME
[4] = target: T1, Oxysterols receptor LXR-alpha (Homo sapiens, UniProt Q13133); test: Binding affinity to human LXRalpha
T1 sequence (Q13133 whole entry): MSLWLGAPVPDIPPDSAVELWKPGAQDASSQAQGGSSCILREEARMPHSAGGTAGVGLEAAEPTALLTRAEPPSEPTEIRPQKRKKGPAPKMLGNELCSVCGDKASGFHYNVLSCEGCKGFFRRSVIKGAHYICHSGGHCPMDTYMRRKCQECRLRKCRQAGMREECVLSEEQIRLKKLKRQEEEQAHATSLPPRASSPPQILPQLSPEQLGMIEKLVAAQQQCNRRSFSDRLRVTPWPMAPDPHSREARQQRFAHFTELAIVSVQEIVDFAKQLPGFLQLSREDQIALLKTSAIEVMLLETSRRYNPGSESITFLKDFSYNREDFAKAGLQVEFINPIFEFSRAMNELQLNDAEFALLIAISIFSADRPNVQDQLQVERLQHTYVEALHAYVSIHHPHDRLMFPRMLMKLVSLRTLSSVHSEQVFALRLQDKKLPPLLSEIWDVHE

[5] = target: T2, Oxysterols receptor LXR-beta (Homo sapiens, UniProt P55055); test: Agonist activity at human LXRbeta coexpressed in African green monkey CV1 cells by Gal4 responsive reporter gene assay; type: cell-based, CV-1
T2 sequence (P55055 whole entry): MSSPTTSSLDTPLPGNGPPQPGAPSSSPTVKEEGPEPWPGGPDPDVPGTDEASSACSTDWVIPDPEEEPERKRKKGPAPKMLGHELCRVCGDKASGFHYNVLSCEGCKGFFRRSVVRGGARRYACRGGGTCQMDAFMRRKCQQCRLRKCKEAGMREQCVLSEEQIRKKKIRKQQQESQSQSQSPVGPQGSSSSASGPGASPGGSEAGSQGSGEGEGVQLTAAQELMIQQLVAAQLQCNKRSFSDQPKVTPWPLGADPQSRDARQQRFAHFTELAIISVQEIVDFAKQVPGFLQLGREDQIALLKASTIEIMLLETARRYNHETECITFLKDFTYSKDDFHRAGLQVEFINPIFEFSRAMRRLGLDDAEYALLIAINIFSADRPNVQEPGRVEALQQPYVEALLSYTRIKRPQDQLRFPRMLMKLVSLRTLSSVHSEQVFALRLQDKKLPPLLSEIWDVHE

[6] = target: T2, Oxysterols receptor LXR-beta; test: Binding to human LXRbeta
[7] = target: T1, Oxysterols receptor LXR-alpha; test: Agonist activity at human LXRalpha coexpressed in African green monkey CV1 cells by Gal4 responsive reporter gene assay; type: cell-based, CV-1
[8] = target: T1, Oxysterols receptor LXR-alpha; test: Agonist activity at human LXRalpha ligand binding domain(167 to 447 residues) transfected in HEK293 cells after 16 hrs by Gal4-luciferase reporter gene assay; type: cell-based
[9] = target: T2, Oxysterols receptor LXR-beta; test: Agonist activity at human LXRbeta ligand binding domain(155 to 460 residues) transfected in HEK293 cells after 16 hrs by Gal4-luciferase reporter gene assay; type: cell-based
[10] = target: T2, Oxysterols receptor LXR-beta; test: Agonist activity at human LXRbeta by Gal4 assay
Summary of the method: (§1)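 Cells were co-transfected with pG5-luc reporter and a Gal4 fusion of the ligand-binding domain (pGal4-LXRα LBD for α, pGal4-LXRβ LBD for β). Twenty hours after transfection, cells were treated with compound for 16 h. Agonist activity was read as luciferase signal and EC50 derived. Values are the average of at least two independent determinations.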

[11] = target: T1, Oxysterols receptor LXR-alpha; test: Agonist activity at human LXRalpha by Gal4 assay; summary of the method: as §1
[12] = Half life in cynomolgus monkey liver microsomes; type: ADME, Macaca fascicularis
[13] = target: T3, Mineralocorticoid receptor (Homo sapiens, UniProt P08235); test: Inhibition of Mineralocorticoid receptor (unknown origin)
T3 sequence (P08235 whole entry): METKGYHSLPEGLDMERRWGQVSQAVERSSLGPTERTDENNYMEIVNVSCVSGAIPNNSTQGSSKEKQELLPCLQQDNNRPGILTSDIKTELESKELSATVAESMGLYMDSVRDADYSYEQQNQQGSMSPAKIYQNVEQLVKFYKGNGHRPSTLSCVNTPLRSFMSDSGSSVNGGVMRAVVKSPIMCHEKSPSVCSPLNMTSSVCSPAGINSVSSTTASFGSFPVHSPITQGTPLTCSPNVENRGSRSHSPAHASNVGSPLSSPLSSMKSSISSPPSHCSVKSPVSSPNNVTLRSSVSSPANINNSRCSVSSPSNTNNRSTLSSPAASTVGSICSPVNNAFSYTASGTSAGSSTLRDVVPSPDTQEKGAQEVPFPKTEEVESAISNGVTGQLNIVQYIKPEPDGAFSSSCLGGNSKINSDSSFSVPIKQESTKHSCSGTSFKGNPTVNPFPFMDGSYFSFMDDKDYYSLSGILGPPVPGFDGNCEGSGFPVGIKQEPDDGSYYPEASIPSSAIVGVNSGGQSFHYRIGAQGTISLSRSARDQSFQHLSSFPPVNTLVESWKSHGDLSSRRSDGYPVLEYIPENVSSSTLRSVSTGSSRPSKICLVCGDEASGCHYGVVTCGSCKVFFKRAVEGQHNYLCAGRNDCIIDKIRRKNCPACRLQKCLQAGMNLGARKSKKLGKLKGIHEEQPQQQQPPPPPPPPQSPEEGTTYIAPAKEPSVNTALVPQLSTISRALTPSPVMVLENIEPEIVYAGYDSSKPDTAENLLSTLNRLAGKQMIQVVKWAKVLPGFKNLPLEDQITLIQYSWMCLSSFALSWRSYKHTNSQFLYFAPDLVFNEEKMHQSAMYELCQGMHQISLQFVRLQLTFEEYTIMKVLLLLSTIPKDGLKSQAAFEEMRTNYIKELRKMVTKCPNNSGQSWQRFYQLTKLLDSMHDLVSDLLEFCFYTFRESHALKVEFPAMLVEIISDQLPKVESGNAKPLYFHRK

[14] = target: T4, Nuclear receptor subfamily 1 group I member 2 (Homo sapiens, UniProt O75469); test: Inhibition of PXR (unknown origin)
T4 sequence (O75469 whole entry): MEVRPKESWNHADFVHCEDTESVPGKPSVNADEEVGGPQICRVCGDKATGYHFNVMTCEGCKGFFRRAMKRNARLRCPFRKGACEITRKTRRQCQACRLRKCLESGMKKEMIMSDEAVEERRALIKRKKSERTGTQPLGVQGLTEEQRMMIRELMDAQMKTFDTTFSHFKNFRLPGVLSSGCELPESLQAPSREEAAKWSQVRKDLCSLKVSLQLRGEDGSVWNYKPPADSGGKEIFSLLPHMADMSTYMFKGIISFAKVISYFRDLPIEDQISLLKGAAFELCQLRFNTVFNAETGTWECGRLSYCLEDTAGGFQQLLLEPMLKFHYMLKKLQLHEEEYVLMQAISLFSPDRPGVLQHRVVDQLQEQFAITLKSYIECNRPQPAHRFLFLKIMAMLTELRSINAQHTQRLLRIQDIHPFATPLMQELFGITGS

[15] = target: T5, Nuclear receptor ROR-alpha (Homo sapiens, UniProt P35398); test: Inhibition of RORalpha receptor (unknown origin)
T5 sequence (P35398 whole entry): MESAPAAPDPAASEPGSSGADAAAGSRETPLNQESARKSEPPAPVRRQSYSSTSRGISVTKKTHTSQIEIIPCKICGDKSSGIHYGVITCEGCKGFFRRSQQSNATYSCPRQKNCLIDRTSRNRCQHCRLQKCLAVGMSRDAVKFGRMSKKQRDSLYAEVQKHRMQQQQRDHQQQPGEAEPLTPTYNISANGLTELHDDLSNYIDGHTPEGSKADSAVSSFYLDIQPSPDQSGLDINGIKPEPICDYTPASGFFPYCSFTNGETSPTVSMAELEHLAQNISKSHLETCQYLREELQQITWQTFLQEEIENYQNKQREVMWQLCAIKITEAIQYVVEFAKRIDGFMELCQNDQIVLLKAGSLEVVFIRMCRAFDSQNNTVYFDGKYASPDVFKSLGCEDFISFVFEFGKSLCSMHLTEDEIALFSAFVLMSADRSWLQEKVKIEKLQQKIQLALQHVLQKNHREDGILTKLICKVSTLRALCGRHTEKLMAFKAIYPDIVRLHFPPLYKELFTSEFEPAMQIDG

Retinoid X receptor = target: T6, Retinoid X receptor (Homo sapiens, UniProt P28702+P48443+P19793); test: Inhibition of RXR (unknown origin); type: protein assay
T6 sequence (P28702 whole entry): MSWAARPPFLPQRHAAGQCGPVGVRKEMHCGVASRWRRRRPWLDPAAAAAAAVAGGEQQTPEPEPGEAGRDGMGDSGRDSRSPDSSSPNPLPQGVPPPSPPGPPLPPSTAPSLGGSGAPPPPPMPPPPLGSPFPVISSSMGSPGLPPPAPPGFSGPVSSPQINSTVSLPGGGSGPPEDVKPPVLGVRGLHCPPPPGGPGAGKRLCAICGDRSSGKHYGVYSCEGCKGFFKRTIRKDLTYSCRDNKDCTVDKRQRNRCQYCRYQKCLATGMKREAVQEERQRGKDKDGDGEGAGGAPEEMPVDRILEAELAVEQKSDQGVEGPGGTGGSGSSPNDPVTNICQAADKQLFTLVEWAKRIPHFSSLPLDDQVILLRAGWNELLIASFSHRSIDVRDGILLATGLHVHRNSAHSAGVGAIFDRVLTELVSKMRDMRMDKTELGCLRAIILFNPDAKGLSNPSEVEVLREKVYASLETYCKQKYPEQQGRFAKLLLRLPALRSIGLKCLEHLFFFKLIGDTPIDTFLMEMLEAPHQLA
T6 sequence (P48443 whole entry): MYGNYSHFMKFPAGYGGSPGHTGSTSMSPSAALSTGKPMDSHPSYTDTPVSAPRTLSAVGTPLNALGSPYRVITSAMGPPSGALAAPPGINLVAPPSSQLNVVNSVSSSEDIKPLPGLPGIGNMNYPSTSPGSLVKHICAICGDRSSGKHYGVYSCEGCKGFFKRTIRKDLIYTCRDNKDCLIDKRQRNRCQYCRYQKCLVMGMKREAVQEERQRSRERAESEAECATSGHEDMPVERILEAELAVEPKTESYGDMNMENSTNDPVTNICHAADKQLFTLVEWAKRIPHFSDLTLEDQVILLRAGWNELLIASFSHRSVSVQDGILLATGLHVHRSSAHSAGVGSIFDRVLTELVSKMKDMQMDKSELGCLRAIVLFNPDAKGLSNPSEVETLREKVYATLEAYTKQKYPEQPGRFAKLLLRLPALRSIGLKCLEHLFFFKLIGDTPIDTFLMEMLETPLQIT
T6 sequence (P19793 whole entry): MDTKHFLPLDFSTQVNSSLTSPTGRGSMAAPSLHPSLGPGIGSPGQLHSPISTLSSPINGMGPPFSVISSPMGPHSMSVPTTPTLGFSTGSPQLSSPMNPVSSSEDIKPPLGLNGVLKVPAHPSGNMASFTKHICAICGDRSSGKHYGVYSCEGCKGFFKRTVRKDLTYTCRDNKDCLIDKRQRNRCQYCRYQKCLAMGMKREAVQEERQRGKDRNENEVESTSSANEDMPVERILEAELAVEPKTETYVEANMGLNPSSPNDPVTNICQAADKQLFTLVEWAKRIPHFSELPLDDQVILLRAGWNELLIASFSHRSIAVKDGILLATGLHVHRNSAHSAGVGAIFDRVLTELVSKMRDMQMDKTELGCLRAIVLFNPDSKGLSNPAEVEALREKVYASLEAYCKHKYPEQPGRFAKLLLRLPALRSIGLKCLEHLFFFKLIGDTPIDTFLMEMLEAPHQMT

half-life [1] [min]	half-life [2] [min]	half-life [3] [min]	SMILES	further results
11	5		CC(C)[C@@H]1CN(c2ccc(F)c(S(C)(=O)=O)c2)CCN1c1nccc(C(F)(F)F)n1	
72	51	56	CC(C)[C@@H]1CN(c2ccc(F)c(S(C)(=O)=O)c2)CCN1c1ncc(C(C)(C)O)c(C(F)(F)F)n1	
			C[C@H](CC[C@@H]1OC1(C)C)[C@H]1CC[C@H]2[C@@H]3CC=C4C[C@@H](O)CC[C@]4(C)[C@H]3CC[C@]12C [24(S),25-EPOXYCHOLESTEROL]	pEC50 [4]: < 4.70; pEC50 [5]: 6.77; pEC50 [6]: < 4.70; pEC50 [7]: 6.93
	25		CC(C)[C@H]1CN(c2ccc(CO)c(S(C)(=O)=O)c2)CCN1c1ncc(CO)c(C(F)(F)F)n1	
			FC(F)(F)c1ccc(CN2CCN(c3ccccc3)CC2c2ccccc2)cn1 (stereo unspecified)	pEC50 [8]: < 4.70; pEC50 [9]: < 4.70
38	36	22	CC(C)[C@@H]1CN(c2ccc(F)c(S(C)(=O)=O)c2)CCN1c1ncc(CO)c(C(F)(F)F)n1	
	42	19	CC(C)[C@@H]1CN(c2ccc(F)c(S(C)(=O)=O)c2)CCN1c1ncc(Cl)c(C(F)(F)F)n1	
			O=C(O)Cc1cccc(OCCCN(Cc2cccc(C(F)(F)F)c2Cl)CC(c2ccccc2)c2ccccc2)c1	pEC50 [4]: 7.66; pEC50 [10]: 6.41; pEC50 [6]: 8.30; pEC50 [11]: 5.95
8	11		CC(C)[C@@H]1CN(c2cccc(S(C)(=O)=O)c2)CCN1c1nccc(C(F)(F)F)n1	
40	70	43	CC(C)[C@@H]1CN(c2ccc(CO)c(S(C)(=O)=O)c2)CCN1c1ncc(CO)c(C(F)(F)F)n1	half-life [12]: 10 min; pIC50 [13]: < 5.00; pIC50 [14]: < 5.00; pIC50 [15]: < 5.00; IC50 (Retinoid X receptor): > 10000 nM
